Drawing on ChEMBL document CHEMBL1146361, “Studies on acyclic pyrimidines as inhibitors of mycobacteria” (Bioorg Med Chem, 2007), this text covers Inhibition and Activity for seven compounds.

Active and inactive are the calls of the source. The rule behind the calls is not given here.

In assay [1] the test system is Mycobacterium tuberculosis. The experiment in a line: Antimycobacterial activity against Mycobacterium tuberculosis H37Ra by MABA. The assay is classed as functional. Details: concentration or dose not given beside the values. The method in brief:
(§1)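 Compounds in DMSO (100× highest final concentration), diluted in 7H9GC; tested at 100, 50, 10 and 1 µg/mL in triplicate, three experiments. Frozen inoculum diluted in 7H9GC. Read visually and spectrophotometrically. […], mean given. Visual MIC = lowest concentration preventing blue-to-pink change.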
For orientation: Resazurin is reduced to fluorescent resorufin, in cell work by metabolically active cells.

In another assay the test system is Staphylococcus aureus. Put plainly: Antibacterial activity against Staphylococcus aureus up to 100 ug/ml after 16 to 20 hrs by broth microdilution method. The assay is classed as functional, organism-based.
A further assay deals with Bacillus subtilis. The experiment in a line: Antibacterial activity against Bacillus subtilis up to 100 ug/ml after 16 to 20 hrs by broth microdilution method. The format is functional, organism-based. A general note: Dilution methods test growth across graded concentrations, often in twofold steps.
The subject of the next assay is Proteus vulgaris. The experiment in a line: Antibacterial activity against Proteus vulgaris up to 100 ug/ml after 16 to 20 hrs by broth microdilution method. The format is functional, organism-based.
A further assay concerns Pseudomonas aeruginosa. Put plainly: Antibacterial activity against Pseudomonas aeruginosa up to 100 ug/ml after 16 to 20 hrs by broth microdilution method. The assay is classed as functional, organism-based.
For the next assay, the system named is Mycobacterium avium. The experiment in a line: Antimycobacterial activity against Mycobacterium avium ATCC 25291. The assay is classed as functional. Details: concentration or dose not given beside the values. The method in brief:
as §1

In the next assay the test system is Enterococcus faecalis. Put plainly: Antibacterial activity against Enterococcus faecalis up to 100 ug/ml after 16 to 20 hrs by broth microdilution method. The format is functional, organism-based.
In another assay the test system is Streptococcus pneumoniae. Put plainly: Antibacterial activity against Streptococcus pneumoniae up to 100 ug/ml after 16 to 20 hrs by broth microdilution method. The assay is classed as functional, organism-based.
Another assay has as its system Escherichia coli. Put plainly: Antibacterial activity against Escherichia coli up to 100 ug/ml after 16 to 20 hrs by broth microdilution method. The assay is classed as functional, organism-based.
Another assay has as its system Salmonella typhimurium. Put plainly: Antibacterial activity against Salmonella Typhimurium up to 100 ug/ml after 16 to 20 hrs by broth microdilution method. The format is functional, organism-based. To be noted: Salmonella enterica subsp. enterica serovar Typhimurium.
Assay [2] concerns Staphylococcus epidermidis. Put plainly: Antibacterial activity against Staphylococcus epidermidis up to 100 ug/ml after 16 to 20 hrs by broth microdilution method. The format is functional, organism-based.

In the case of `[N-]=[N+]=NC(CCl)c1cn(COC(CO)CO)c(=O)[nH]c1=O` (configuration not stated), the Inhibition (in assay [1]; with Mycobacterium avium) was 0% throughout. Further, the result with Staphylococcus aureus, with Bacillus subtilis, in the assay with Proteus vulgaris, in the assay on Pseudomonas aeruginosa, in the assay with Enterococcus faecalis and with Streptococcus pneumoniae was inactive. Besides, the outcome (in the assay on Escherichia coli; in the assay on Salmonella typhimurium; in assay [2]) was inactive.
In the case of `O=c1[nH]c(=O)n(COC(CO)CO)cc1I` [IODACYCLUR], the Inhibition (in [1]; with Mycobacterium avium) was 0% each time. The result in the assay on Staphylococcus aureus, in the assay on Bacillus subtilis, in the assay with Proteus vulgaris, with Pseudomonas aeruginosa, with Enterococcus faecalis and in the assay on Streptococcus pneumoniae was inactive. Also, the result (with Escherichia coli; in the assay on Salmonella typhimurium; in assay [2]) was inactive.
For the compound `C=Cc1cn(COCCO)c(=O)[nH]c1=O`, the Inhibition (in assay [1]; with Mycobacterium avium) was 0% each time. Moreover, the outcome in the assay on Staphylococcus aureus, with Bacillus subtilis, in the assay on Proteus vulgaris, in the assay on Pseudomonas aeruginosa, in the assay on Enterococcus faecalis and with Streptococcus pneumoniae was inactive. Further, the outcome (with Escherichia coli; with Salmonella typhimurium; in [2]) was inactive.
As to `C=Cc1cn(COC(CO)CO)c(=O)[nH]c1=O`, the Inhibition (in assay [1]; in the assay with Mycobacterium avium) was 0% in each case. Moreover, the result in the assay with Staphylococcus aureus, in the assay on Bacillus subtilis, in the assay on Proteus vulgaris, with Pseudomonas aeruginosa, in the assay with Enterococcus faecalis and in the assay with Streptococcus pneumoniae was inactive. Moreover, the result (in the assay with Escherichia coli; in the assay on Salmonella typhimurium; in assay [2]) was inactive.
With `CCc1cn(COCCO)c(=O)[nH]c1=O`, the Inhibition (in assay [1]; with Mycobacterium avium) was 0% in each case. Also, the result with Staphylococcus aureus, in the assay on Bacillus subtilis, in the assay on Proteus vulgaris, in the assay on Pseudomonas aeruginosa, in the assay on Enterococcus faecalis and with Streptococcus pneumoniae was inactive. Besides, the result (in the assay with Escherichia coli; in the assay with Salmonella typhimurium; in assay [2]) was inactive.
Regarding `O=c1[nH]c(=O)n(COCCO)cc1[N+](=O)[O-]`, the Inhibition (in [1]; with Mycobacterium avium) was 0% throughout. In addition, the outcome in the assay with Staphylococcus aureus, in the assay on Bacillus subtilis, in the assay with Proteus vulgaris, in the assay on Pseudomonas aeruginosa, in the assay with Enterococcus faecalis and in the assay with Streptococcus pneumoniae was inactive. Further, the outcome (in the assay on Escherichia coli; in the assay on Salmonella typhimurium; in [2]) was inactive.
As to `O=c1[nH]c(=O)n(COCCO)cc1Cl`, the Inhibition (in [1]; in the assay with Mycobacterium avium) was 0% in each case. The outcome in the assay on Staphylococcus aureus, in the assay with Bacillus subtilis, with Proteus vulgaris, with Pseudomonas aeruginosa, in the assay on Enterococcus faecalis and in the assay on Streptococcus pneumoniae was inactive. Moreover, the result (in the assay on Escherichia coli; in the assay on Salmonella typhimurium; in assay [2]) was inactive.

Broadly, the Inhibition is the percentage by which the read-out fell short of the control.
